Assay results published in ChEMBL document CHEMBL1121553, “Substituted 6,7-dihydroimidazo[1,2-a]purin-9(4H)-ones” (J Med Chem, 1980).
Converted amounts (≈) assume the structure as drawn. Each block holds one molecule with its values, some of them ahead of it. The source made the active and inactive calls. The rule behind the calls is not given here.

Columns and labels:
Rattus norvegicus [1] = test: In vivo bronchodilator activity in methacholine (intravenous) induced bronchospasm in male Harlan-Sprague-Dawley rats when administered intraduodenally; statistically significant inhibition of < 50% at thr stated dose; type: functional
Cavia porcellus [2] = species on record: Cavia porcellus; test: In vitro bronchodilator activity in isolated guinea pig tracheal spiral preparation; type: functional; conditions: Trachea
Outline: (§1)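 Guinea pig tracheal spiral held under 1.0 g tension, equilibrated 90–120 min to maximal spontaneous tonus. One drug concentration per spiral, ≥3 trials per concentration. Relaxation was expressed as % of that produced by papaverine (10 µg/mL) in the same tissue. Concentrations are bath values in µg/mL; the 50%-relaxation concentration was obtained by regression.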

Rattus norvegicus [3] = test: In vivo bronchodilator activity in methacholine (intravenous) induced bronchospasm in male Harlan-Sprague-Dawley rats when administered intraduodenally; type: functional
Rattus norvegicus [4] = test: Antiallergic activity was evaluated by inhibition of allergen-induced bronchospasm in male Harlan-Wistar rats when administered intraduodenally 15 min prior to antigen challenge; type: functional; conditions: intraduodenal
Rattus norvegicus [5] = test: Antiallergic activity was evaluated by passive cutaneous anaphylaxis test in egg albumin sensitized male Harlan-Sprague-Dawley rats when administered perorally; type: functional; conditions: po
Outline: (§2)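 Donor rats got egg albumin im (1 mg/rat) plus killed B. pertussis vaccine ip (2 × 10¹⁰ organisms/rat) and were bled 10–12 days later for IgE-rich antiserum. Recipient rats (100–150 g) were sensitized intradermally with 0.1 mL of 1:2.5 and 1:10 antiserum dilutions.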

Cavia porcellus [6] = species on record: Cavia porcellus; test: Evaluation of in vitro bronchodilator activity in isolated guinea pig tracheal spiral preparation; type: functional; conditions: Trachea; outline: as §1
Rattus norvegicus [7] = test: In vivo bronchodilator effect on (intravenous) methacholine-induced bronchospasm in male Harlan-Sprague-Dawley rats at 10 mg/kg intraduodenal dose (inactive); type: functional, organism-based; parameters: dose 10 mg/kg
Rattus norvegicus [8] = test: Antiallergic activity by passive cutaneous anaphylaxis test in ovalbumin sensitized male Harlan-Sprague-Dawley rats at 25 mg/kg oral dose (inactive); type: functional, organism-based; parameters: dose 25 mg/kg; outline: as §2
Rattus norvegicus [9] = test: Antiallergic activity by passive cutaneous anaphylaxis test in rats by intraduodenal administration; type: functional
Outline: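 Recipient male Harlan-Sprague-Dawley or Wistar rats (100–150 g) received 0.1 mL intradermal antiserum at 1:2.5 and 1:10. Donor antiserum came from rats given egg albumin 1 mg im plus killed B. pertussis 2 × 10¹⁰ ip, bled 10–12 days later. After 48 h, drug went intraduodenally under anesthesia, then iv egg albumin 25 mg/kg with Evans blue 25 mg/kg. Read-out was spot-diameter inhibition versus controls, ≥5 rats/dose; ED50 was estimated.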

Rattus norvegicus [10] = test: Antiallergic activity by passive cutaneous anaphylaxis test in rats by intravenous administration; type: functional; outline: as §2
Rattus norvegicus [11] = species on record: Rattus norvegicus; test: Antiallergic activity by passive cutaneous anaphylaxis test in vitro in rats; type: functional
Outline: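 Peritoneal mast cells were lavaged from male Harlan-Sprague-Dawley rats (200–300 g) with HBSS containing 0.1% albumin and 5 mM phosphate. Cells were sensitized with IgE antiserum plus heparin for 2 h at 37 °C, then challenged with egg albumin, drug added simultaneously. After 10 min, histamine was measured fluorimetrically; inhibition versus no-drug release, four trials per concentration.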

Rattus norvegicus [12] = test: Percent inhibition of PCA reaction at 33 mg/kg oral dose after 24 hr r; type: functional
Rattus norvegicus [13] = test: Antiallergic activity by passive cutaneous anaphylaxis test in ovalbumin sensitized male Harlan-Sprague-Dawley rats administered perorally; type: functional; conditions: po; outline: as §2

IC50 (Cavia porcellus [2]): 4.8 µg/mL (≈ 14.5 µM)
Structure (SMILES): Cn1c(N)nc2c1C(=O)N1CCN=C1N2Cc1ccc(Cl)cc1
ED50 (Rattus norvegicus [1]): > 30 mg/kg

IC50 (Cavia porcellus [2]): 8.4 µg/mL (≈ 25.5 µM)
Structure (SMILES): Cc1nc2c(n1C)C(=O)N1CCN=C1N2Cc1ccc(Cl)cc1

IC50 (Cavia porcellus [2]): 1.7 µg/mL (≈ 4.94 µM)
Structure (SMILES): Cc1nc2c([nH]1)N(Cc1ccc(Cl)cc1)C1=NC(C)(C)CN1C2=O
ED50 (Rattus norvegicus [3]): 7.3 mg/kg
ED50 (Rattus norvegicus [4]): 1.08 mg/kg
ED50 (Rattus norvegicus [5]): 44.4 mg/kg

IC50 (Cavia porcellus [2]): 0.7 µg/mL (≈ 2.12 µM)
Structure (SMILES): C[C@H]1N=C2N(Cc3ccc(Cl)cc3)c3[nH]cnc3C(=O)N2[C@H]1C
ED50 (Rattus norvegicus [3]): 3 mg/kg
ED50 (Rattus norvegicus [4]): 1.7 mg/kg
ED50 (Rattus norvegicus [5]): 28.5 mg/kg

IC50 (Cavia porcellus [6]): 3.9 µg/mL (≈ 9.88 µM)
Structure (SMILES): Cn1c(Br)nc2c1C(=O)N1CCN=C1N2Cc1ccc(Cl)cc1
ED50 (Rattus norvegicus [7]): inactive

IC50 (Cavia porcellus [2]): 53 µg/mL (≈ 168 µM)
Structure (SMILES): O=C1c2[nH]cnc2N(CCc2ccc(Cl)cc2)C2=NCCN12
ED50 (Rattus norvegicus [8]): inactive

IC50 (Cavia porcellus [2]): 14 µg/mL (≈ 46.4 µM)
IC50 (Rattus norvegicus [11]): 490 µM
Structure (SMILES): O=C1c2[nH]cnc2N(Cc2ccc(Cl)cc2)C2=NCCN12
ED50 (Rattus norvegicus [9]): 8.4 mg/kg
ED50 (Rattus norvegicus [10]): 2.4 mg/kg
ED50 (Rattus norvegicus [4]): 0.9 mg/kg
inhibition in vivo at 33 mg/kg (Rattus norvegicus [12]): 11.5%

IC50 (Cavia porcellus [2]): 14 µg/mL (≈ 56.6 µM)
Structure (SMILES): CC(C)CN1C2=NC(C)CN2C(=O)c2[nH]cnc21 (configuration not stated)
ED50 (Rattus norvegicus [13]): > 30 mg/kg

IC50 (Cavia porcellus [2]): 19.8 µg/mL (≈ 65.8 µM)
Structure (SMILES): N=C1c2[nH]cnc2N(Cc2ccc(Cl)cc2)C2=NCCN12
ED50 (Rattus norvegicus [1]): > 30 mg/kg

IC50 (Cavia porcellus [2]): 128 µg/mL (≈ 477 µM)
Structure (SMILES): O=C1c2nc[nH]c2N(Cc2ccccn2)C2=NCCN12
ED50 (Rattus norvegicus [13]): > 25 mg/kg

IC50 (Cavia porcellus [2]): 2.8 µg/mL (≈ 11.3 µM)
Structure (SMILES): Cc1nc2c([nH]1)C(=O)N1CCN=C1N2CC(C)C
ED50 (Rattus norvegicus [4]): 5.4 mg/kg

The remaining lines, values behind:

Structure (SMILES): O=C1N2CCN=C2c2[nH]cnc2N1Cc1ccc(Cl)cc1
ED50 (Rattus norvegicus [1]): > 50 mg/kg

Structure (SMILES): O=C1c2[nH]cnc2N(Cc2ccc(F)cc2)C2=NCCN12
IC50 (Cavia porcellus [2]): 17.5 µg/mL (≈ 61.3 µM)

Structure (SMILES): Cc1nc2c(n1C)C(=O)N1CCN=C1N2CC(C)C
IC50 (Cavia porcellus [2]): 36.6 µg/mL (≈ 140 µM)

Structure (SMILES): CCc1nc2c([nH]1)N(Cc1ccc(Cl)cc1)C1=NCCN1C2=O
IC50 (Cavia porcellus [2]): 13 µg/mL (≈ 39.4 µM)
ED50 (Rattus norvegicus [1]): > 10 mg/kg

Structure (SMILES): CC1CN2C(=O)c3[nH]cnc3N(Cc3ccc(Cl)cc3)C2=N1 (configuration not stated)
IC50 (Cavia porcellus [2]): 3.7 µg/mL (≈ 11.7 µM)
ED50 (Rattus norvegicus [3]): 2.1 mg/kg
ED50 (Rattus norvegicus [4]): 1.5 mg/kg
ED50 (Rattus norvegicus [5]): 10.6 mg/kg

Structure (SMILES): CCCCCCCCN1C2=NCCN2C(=O)c2[nH]cnc21
IC50 (Cavia porcellus [6]): 24.5 µg/mL (≈ 84.7 µM)

Structure (SMILES): Cc1nc2c(n1C)C(=O)N1CC(C)N=C1N2Cc1ccc(Cl)cc1 (configuration not stated)
IC50 (Cavia porcellus [2]): 7.9 µg/mL (≈ 23 µM)
ED50 (Rattus norvegicus [3]): 7.5 mg/kg
ED50 (Rattus norvegicus [4]): 14.2 mg/kg
ED50 (Rattus norvegicus [5]): 38.7 mg/kg

Structure (SMILES): O=C1c2[nH]cnc2N(Cc2ccc(Cl)c(Cl)c2)C2=NCCN12
IC50 (Cavia porcellus [2]): 12.5 µg/mL (≈ 37.2 µM)

Structure (SMILES): O=C1c2nc[nH]c2N(CC2CCCCC2)C2=NCCN12
IC50 (Cavia porcellus [6]): 10 µg/mL (≈ 36.6 µM)
ED50 (Rattus norvegicus [8]): inactive

Structure (SMILES): O=C1c2[nH]cnc2N(Cc2cccc(Cl)c2)C2=NCCN12
IC50 (Cavia porcellus [2]): 12.5 µg/mL (≈ 41.4 µM)
